TRPC6 inh – mouse TRPC6 channel inhibition. HEK293-TRPC6, membrane potential dye, ACh-evoked depolarization; active compounds read low. B-score at 10 µM. actives 1.1% (n = 310,000);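 active = B-score under library mean minus 3 SD, initial fluorescence not abnormally high, positive integrated signal ratio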;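 also: B-score derived from integrated fluorescence ratio over the kinetic read; more negative B-score means stronger inhibition of depolarization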
TRPC4 PAM – allosteric potentiators of mouse TRPC4 channel. Q9QUQ5. HEK293 TRPC4beta/mu-opioid, DAMGO EC20, Fluo-4 Ca2+ flux; active compounds read high. B-score at 10 µM. actives 0.42% (n = 310,000). AID 2227;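 active = B-score of calcium response area above 5 SD of library B-scores, with initial fluorescence ratio within 5 SD of library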;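 also: B-score of integrated fluorescence ratio over time as area under calcium response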
Target sequence (Q9QUQ5 whole entry, looked up): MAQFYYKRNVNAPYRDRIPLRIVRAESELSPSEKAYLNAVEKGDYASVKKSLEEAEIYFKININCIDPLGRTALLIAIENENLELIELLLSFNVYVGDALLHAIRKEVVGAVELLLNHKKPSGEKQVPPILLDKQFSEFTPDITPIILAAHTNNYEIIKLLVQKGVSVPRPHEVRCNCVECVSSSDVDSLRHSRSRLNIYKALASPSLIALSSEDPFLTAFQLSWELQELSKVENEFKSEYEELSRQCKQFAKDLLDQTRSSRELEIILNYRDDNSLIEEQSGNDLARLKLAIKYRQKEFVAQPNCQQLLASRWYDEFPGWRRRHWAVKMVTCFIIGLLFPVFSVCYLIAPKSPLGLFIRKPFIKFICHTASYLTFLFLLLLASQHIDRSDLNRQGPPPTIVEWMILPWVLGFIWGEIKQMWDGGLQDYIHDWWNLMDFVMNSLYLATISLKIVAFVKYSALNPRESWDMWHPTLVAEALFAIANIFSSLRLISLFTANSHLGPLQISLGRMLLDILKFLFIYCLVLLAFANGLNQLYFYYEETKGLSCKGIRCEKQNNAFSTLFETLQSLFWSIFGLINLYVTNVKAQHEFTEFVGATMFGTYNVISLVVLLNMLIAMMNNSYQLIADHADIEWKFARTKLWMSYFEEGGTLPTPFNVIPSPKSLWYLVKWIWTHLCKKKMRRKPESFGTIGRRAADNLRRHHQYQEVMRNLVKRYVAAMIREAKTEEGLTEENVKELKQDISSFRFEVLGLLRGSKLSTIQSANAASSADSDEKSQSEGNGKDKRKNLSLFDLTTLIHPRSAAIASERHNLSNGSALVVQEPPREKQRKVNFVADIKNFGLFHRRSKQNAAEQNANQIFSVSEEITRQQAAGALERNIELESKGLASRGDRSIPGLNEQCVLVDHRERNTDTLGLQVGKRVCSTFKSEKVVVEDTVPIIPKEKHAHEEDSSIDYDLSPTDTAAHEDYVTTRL
TRPC6 act – mouse TRPC6 channel activation; Q61143; HEK293-TRPC6 membrane potential dye fluorescence; active compounds read high; B-score at 10 µM; actives 0.13% (n = 310,000); AID 2550;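 active = B-score of the integrated fluorescence ratio above library mean plus 3 SD, and starting fluorescence ratio within library mean plus 5 SD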;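 also: higher score means more depolarization so channel activation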
TRPC4 act – opens the mouse TRPC4 cation channel; actives 0.49% (n = 310,000); B-score at 10 µM; HEK293 TRPC4beta/mu-opioid, Fluo4 calcium fluorescence; active compounds read high; AID 2237; Q9QUQ5;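 active = B-score above 5 SD of library B-scores, and initial fluorescence ratio not above library mean plus 5 SD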;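 also: positive B-score marks a calcium rise read as TRPC4 activation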
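System: HEK293 cells stably co-expressing mouse TRPC4beta and mu-opioid receptor; Schedule: Fluo4 dye loading 45 min at room temperature, 110 s recording; Detection: Fluo4 fluorescence, kinetic; Evaluation: B-scored integrated calcium fluorescence ratio; Controls: buffer (low) and maximal DAMGO (high).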
TRPC4 inh – blocks the mouse TRPC4 cation channel; actives 0.39% (n = 300,000); HEK293 TRPC4beta/mu-opioid, DAMGO-evoked Fluo4 calcium flux; active compounds read low; B-score at 10 µM; Q9QUQ5;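 active = B-score over 3 SD under the library average, no early fluorescence shift, positive overall ratio signal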
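Assay system: TRPC4beta/mu-opioid receptor HEK293 cell line; compound dosing: single concentration per test compound; detection: Fluo4 Ca2+ flux fluorescence; evaluation: per-well B score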
TRPC4 sel inh 2 – mouse TRPC4 off-target activity of TRPC6 inhibitors, second screen | AID 2776 | HEK293 TRPC4/MOR, membrane potential dye fluorescence; channel activated by saturating DAMGO dose | inhibition, % at 10 µM | shares compounds with TRPC6 inh | actives 42% (n = 920);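 active = compounds whose fluorescence signal differed from control wells by over 3 SD, either direction, in both duplicate plates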
TRPC4 spec – mouse TRPC4 off-target activity of TRPC6 inhibitors; actives 61% (n = 920); AID 2777; shares compounds with TRPC6 inh; HEK293 TRPC4/mu-opioid, membrane potential fluorescence; activity change, negative = inhibition, % at 10 µM;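 active = rise or fall in signal beyond 3 SD of buffer-only wells in both replicate plates, either sign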;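 also: integrated kinetic ratio of fluorescence range over baseline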
HEK293 MPD ctr 2-1 – parental HEK293 nonspecific activity of TRPC6 inhibitors, second screen | shares compounds with TRPC6 inh | parental HEK293 membrane potential dye fluorescence; maximal acetylcholine challenge after compound addition | actives 31% (n = 920) | signal change vs control, % at 10 µM | AID 2779;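 active = membrane potential signal moving either way by over 3 SD of the maximum-effect control, in both duplicate plates, meaning non-specific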
HEK293 MPD ctr-1 – checks TRPC6 inhibitor effects in parental HEK293 cells | membrane potential signal change, % at 10 µM | parental HEK293 membrane potential dye fluorescence | actives 60% (n = 920) | shares compounds with TRPC6 inh;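 active = membrane potential signal shifting up or down by more than 3 SD of buffer-only wells, on both duplicate plates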
HEK293 MPD ctr-2 – checks TRPC6 modulator effects in parental HEK293 cells | actives 51% (n = 2,400) | shares compounds with TRPC6 inh | membrane potential dye fluorescence | membrane potential signal change, % at 10 µM;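 active = membrane potential signal moves up or down beyond 5 SD from buffer-only wells, on both duplicate plates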
HEK293 MPD ctr 2-2 – second check of TRPC6 modulator effects in parental HEK293 cells. shares compounds with TRPC6 inh. membrane potential dye fluorescence; after compound, maximal acetylcholine stimulation. inhibition, % at 10 µM. actives 14% (n = 2,400). AID 488926;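 active = membrane potential signal drops by more than 5 SD from the mean control signal, in both duplicate plates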;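 also: plate controls were acetylcholine ECmax control wells for no effect and buffer only wells for full effect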
TRPC4/MOR mod – tests whether TRPC6 modulators also affect mouse TRPC4; HEK293 TRPC4/mu-opioid, membrane potential fluorescence; percent change from control (negative = decrease, positive = increase), % at 10 µM; shares compounds with TRPC6 inh; actives 69% (n = 2,400);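 active = membrane potential signal moved up or down beyond 5 SD of buffer control wells, in both duplicate plates, actives on both sides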;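 also: plate controls were assay buffer wells for no effect and DAMGO maximal-effect wells for full effect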
TRPC4 ctr inh 2 – second selectivity test of TRPC6 modulators against mouse TRPC4; HEK293 TRPC4/mu-opioid, membrane potential dye fluorescence; stimulated with maximal-effect DAMGO; shares compounds with TRPC6 inh; inhibition, % at 10 µM; actives 55% (n = 2,400);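 active = drop in membrane potential signal beyond 5 SD of the control wells in both duplicate plates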;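 also: TRPC4 counter screen for TRPC6 hits run under conditions tuned for TRPC6 not TRPC4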
TRPC6 block conf – mouse TRPC6 inhibitor confirmation; shares compounds with TRPC6 inh; HEK293-TRPC6, membrane potential dye, ACh-evoked depolarization; inhibition, % at 10 µM; actives 43% (n = 3,300); AID 488960;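 active = fluorescence ratio falls more than 5 SD below the full-stimulation control mean, in both duplicate runs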;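 also: integrated fluorescence ratio of peak minus minimum over baseline after agonist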
TRPC6 act conf – mouse TRPC6 activator confirmation; actives 11% (n = 2,800); activation, % at 10 µM; shares compounds with TRPC6 inh; HEK293-TRPC6 membrane potential dye fluorescence, FDSS;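 active = ratio signal rise beyond 5 SD above unstimulated control wells' mean, seen in both duplicate runs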;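 also: plate controls were buffer EC0 wells for no effect and acetylcholine ECmax response for full effect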
The depositor's hits bear a star; i = inactive; . = not tested or not shown. Compounds with a hit are over-represented: about 2.3% of the library has one in this group of screens.

SMILES	TRPC6 inh	TRPC4 PAM	TRPC6 act	TRPC4 act	TRPC4 inh	HEK293 MPD ctr-2	HEK293 MPD ctr 2-2	TRPC4/MOR mod	TRPC4 ctr inh 2	TRPC6 block conf	TRPC6 act conf	others
O=C(Nc1cc(S(=O)(=O)N2CCCCC2)ccc1Oc1ccccc1)C1=COCCO1	i	i	i	i	i	.	.	.	.	.	.
Cc1ccc(S(=O)(=O)Cn2nnnc2C(CC(C)C)N2CCN(C3CCCC3)CC2)cc1 (stereo not given)	i	i	i	i	i	.	.	.	.	.	.
CC(CN1c2ccccc2Sc2ccccc21)N(C)C (stereo not given)	-6.1*	i	i	i	i	i	94%*	8.0%*	32%*	72%*	i
CC1CCCCN1C(=O)/C=C/c1ccccc1[N+](=O)[O-] (stereo not given)	i	i	i	i	i	.	.	.	.	.	.
Cc1ccc(C(OCC(C)(C)C[N+](C)(C)C)c2ccccc2)cc1 (stereo not given)	-8.1*	i	i	i	i	.	.	.	.	i	i	TRPC4 sel inh 2=i;TRPC4 spec=i;HEK293 MPD ctr 2-1=19%*;HEK293 MPD ctr-1=i
O=C(CN1CCCC1)N1c2ccccc2Sc2ccc(C(F)(F)F)cc21	-5.6*	i	i	i	i	i	i	12%*	i	53%*	.
CC1CCN(C(=O)CCNS(=O)(=O)c2ccc3c(c2)oc(=O)n3C)CC1	i	i	i	i	i	.	.	.	.	.	.
Cc1cc(=O)oc2c3c4c(cc12)OCCN4CCC3	i	i	i	i	i	.	.	.	.	.	.
CCN(CC)CC#CCC(C)(c1ccccc1)c1ccccc1	-5*	i	i	i	i	142%*	i	36%*	i	i	.
Cc1cc(NC(=O)CSCC(=O)Nc2ccccc2Oc2ccccc2)no1	i	i	i	i	i	.	.	.	.	.	.
CCOc1ccc(NS(=O)(=O)c2ccc(C(=O)NCc3ccncc3)cc2)cc1	i	i	i	i	i	.	.	.	.	.	.
COc1cc(CNCc2ccccn2)ccc1OCC(=O)NC1CCCCC1	i	i	i	i	i	.	.	.	.	.	.
Cc1nc2sccc2c(=O)n1N	i	i	i	i	i	.	.	.	.	.	.
COc1ccccc1NC(=O)CSc1nnnn1-c1ccc(C(=O)O)cc1	i	i	i	i	i	.	.	.	.	.	.
CSc1nc(SCC(=O)NCc2ccco2)c2c3c(sc2n1)CN(C)CC3	i	i	i	i	i	.	.	.	.	.	.
COc1ccc(CCNC(=O)C2CCCN(S(C)(=O)=O)C2)cc1 (stereo not given)	i	i	i	i	i	.	.	.	.	.	.
Cc1ccccc1NC1=C/C(=N\S(=O)(=O)c2ccc(C(=O)O)cc2)c2ccccc2C1=O	i	i	i	i	i	.	.	.	.	.	.
CC1CCCN(C(=O)c2ccc(NS(=O)(=O)c3cccc([N+](=O)[O-])c3)cc2)C1 (stereo not given)	i	i	i	i	i	.	.	.	.	.	.
CN(C)CCCn1c2c(c(SCC(=O)Nc3cccc4ccccc34)nc1=O)CCCC2	-5.3*	i	i	i	i	i	i	i	46%*	i	i
CC(C)c1cc(=O)oc2c3c4c(cc12)CCCN4CCC3	-5.2*	i	i	i	i	640%*	i	-127%*	39%*	i	i
CCCCN(C)C(=O)CCC(=O)Nc1ccc2nc(N3CCOCC3)cc(C)c2c1	-7.6*	i	i	i	i	.	.	.	.	i	i	TRPC4 sel inh 2=i;TRPC4 spec=-20%*;HEK293 MPD ctr 2-1=i;HEK293 MPD ctr-1=-326%*
Cc1nc(NCCCn2ccnc2)c2ccccc2n1	-7.7*	i	i	i	i	-237%*	61%*	-38%*	38%*	52%*	i
O=C(Nc1ccc(Cl)cc1)C1C2C=CC3(O2)C1C(=O)N(CCCN1CCCCC1)C3C(=O)NC1CCCCC1 (stereo not given)	i	i	i	i	i	.	.	.	.	.	.
CC(=O)c1ccc(Nc2cc(C)nc3ccc(C)cc23)cc1	-9.5*	i	i	i	i	.	.	.	.	i	i	TRPC4 sel inh 2=77%*;TRPC4 spec=-12%*;HEK293 MPD ctr 2-1=14%*;HEK293 MPD ctr-1=-276%*
CCOc1ccc(NC(=S)NCc2ccc3[nH]c(C)cc3c2)cc1	-8.1*	i	i	i	i	.	.	.	.	i	i	TRPC4 sel inh 2=i;TRPC4 spec=-9.5%*;HEK293 MPD ctr 2-1=i;HEK293 MPD ctr-1=-150%*
SMILES	TRPC6 inh	TRPC4 PAM	TRPC6 act	TRPC4 act	TRPC4 inh	HEK293 MPD ctr-2	HEK293 MPD ctr 2-2	TRPC4/MOR mod	TRPC4 ctr inh 2	TRPC6 block conf	TRPC6 act conf	others
O=C(NC1CCCCC1)C(c1ccccc1)N(Cc1ccco1)C(=O)Cn1cnc2ccccc21 (stereo not given)	i	i	17*	i	i	277%*	i	119%*	i	i	109%*
COc1ccccc1-c1ccc(/C=C2/C=C(C)OC2=O)o1	i	i	i	i	i	.	.	.	.	.	.
Fc1ccc(N2CCN(C3=Nc4cccc5cccc3c45)CC2)cc1	-8.8*	i	i	i	i	-80%*	i	-38%*	74%*	68%*	i
COc1ccc(CCNC2CCc3ccccc3C2)cc1 (stereo not given)	i	i	i	i	i	.	.	.	.	.	.
Cc1ccc(-n2c(-c3ccccc3)c[n+]3c2CCC3)cc1	i	i	i	i	i	.	.	.	.	.	.
COc1cccc(-c2nc(N3CCN(C)CC3)c3ccccc3n2)c1O	-9.9*	i	i	i	i	-218%*	i	-44%*	72%*	52%*	i

Screens deposited in PubChem BioAssay by Johns Hopkins Ion Channel Center.
